Experimental data as given in PMC5910468 (Advances in Therapy, 2018).
Where two headings read alike, the source gives them in different places.

Assays:
[1] = Anti-semaglutide antibodies; assay type: in vivo, human; settings: both populations, 0.5 and 1.0 mg, at follow-up
[2] = SUSTAIN 6, no change with placebo, cited from earlier work
[3] = assay type: in vivo, human; settings: for AUC0–168h,sema,SS estimated race ratio [95% CI] (Japanese/Caucasian) / Cmax,sema,SS estimated race ratio [95% CI] (Japanese/Caucasian): steady state
Procedure, shortened: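 Healthy Japanese or Caucasian men, s.c. once weekly with stepwise escalation from 0.25 mg. Plasma drug measured by validated LC–MS/MS. Dense sampling 0–168 h after first dose and 0–840 h after last dose (day 84), with pre-dose troughs from day 7 to 84. AUC0–168h by linear trapezoidal method at actual times. Racc,DC = (AUC_SS/last dose)/(AUC_SD/first dose). Log values fitted by linear normal model (race, dose, race×dose) and back-transformed to ratios with 95% CI.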

[4] = assay type: in vivo, human; settings: for Gastrointestinal disorders, proportion of subjects / Adverse events, proportion of subjects: 8 subjects
Procedure, shortened: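 Double-blind, placebo-controlled, 13 weeks of once-weekly s.c. dosing plus 5 weeks of follow-up. Monitored adverse events, hypoglycemic episodes, vital signs, ECG and physical examination. Laboratory tests covered hematology, biochemistry, calcitonin and urinalysis, and anti-drug antibodies were measured at follow-up. Every randomized subject given at least one dose was included in the safety analysis.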

[5] = Pulse rate change from baseline to end of treatment; assay type: in vivo, human
[6] = semaglutide; cited from earlier work
[7] = semaglutide 0.5 mg s.c. once weekly
[8] = semaglutide 1.0 mg s.c. once weekly
[9] = Japanese subjects, 0.5 mg, placebo 16.7%
[10] = Japanese subjects, 1.0 mg, placebo 16.7%

Dose-corrected accumulation ratio ([3]; overall statement, once-weekly dosing, both races and doses): approximately 2 | Racc,DC,sema estimated race ratio [95% CI] (Japanese/Caucasian) ([3]; semaglutide 0.5 mg): 0.87 [0.78; 0.96] | AUC0–168h,sema,SS estimated race ratio [95% CI] (Japanese/Caucasian) [3, 7]: 1.06 [0.92; 1.23] | Cmax,sema,SS estimated race ratio [95% CI] (Japanese/Caucasian) [3, 7]: 1.06 [0.91; 1.23] | Racc,DC,sema estimated race ratio [95% CI] (Japanese/Caucasian) ([3]; semaglutide 1.0 mg): 0.90 [0.82; 1.00] | AUC0–168h,sema,SS estimated race ratio [95% CI] (Japanese/Caucasian) [3, 8]: 0.99 [0.85; 1.16] | Cmax,sema,SS estimated race ratio [95% CI] (Japanese/Caucasian) [3, 8]: 1.02 [0.87; 1.19] | Gastrointestinal disorders, proportion of subjects ([4]; Caucasian subjects, 0.5 mg, placebo 0.0%): 25.0% | Gastrointestinal disorders, proportion of subjects ([4]; Caucasian subjects, 1.0 mg, placebo 0.0%): 25.0% | Gastrointestinal disorders, proportion of subjects [4, 9]: 62.5% | Gastrointestinal disorders, proportion of subjects [4, 10]: 37.5% | Biochemistry parameters, including amylase, lipase and calcitonin ([4]; any of the treatment or race groups): No noticeable trends | Hypoglycemic events ([4]; both populations, 0.5 and 1.0 mg, during the trial): No hypoglycemic events were reported | Pulse rate increase from baseline to end of treatment ([5]; Caucasian subjects, 0.5 mg, placebo 2.8 bpm): 14.6 bpm | Pulse rate increase from baseline to end of treatment ([5]; Caucasian subjects, 1.0 mg, placebo 2.8 bpm): 10.5 bpm | Pulse rate increase from baseline to end of treatment ([5]; Japanese subjects, 0.5 mg, placebo decrease of 0.5 bpm): 8.5 bpm | Pulse rate increase from baseline to end of treatment ([5]; Japanese subjects, 1.0 mg, placebo decrease of 0.5 bpm): 10.4 bpm
Structure (SMILES): CC[C@H](C)[C@H](NC(=O)[C@H](Cc1ccccc1)NC(=O)[C@H](CCC(=O)O)NC(=O)[C@H](CCCCNC(=O)COCCOCCNC(=O)COCCOCCNC(=O)CC[C@H](NC(=O)CCCCCCCCCCCCCCCCC(=O)O)C(=O)O)NC(=O)[C@H](C)NC(=O)[C@H](C)NC(=O)[C@H](CCC(N)=O)NC(=O)CNC(=O)[C@H](CCC(=O)O)NC(=O)[C@H](CC(C)C)NC(=O)[C@H](Cc1ccc(O)cc1)NC(=O)[C@H](CO)NC(=O)[C@H](CO)NC(=O)[C@@H](NC(=O)[C@H](CC(=O)O)NC(=O)[C@H](CO)NC(=O)[C@@H](NC(=O)[C@H](Cc1ccccc1)NC(=O)[C@@H](NC(=O)CNC(=O)[C@H](CCC(=O)O)NC(=O)C(C)(C)NC(=O)[C@@H](N)Cc1cnc[nH]1)[C@@H](C)O)[C@@H](C)O)C(C)C)C(=O)N[C@@H](C)C(=O)N[C@@H](Cc1c[nH]c2ccccc12)C(=O)N[C@@H](CC(C)C)C(=O)N[C@H](C(=O)N[C@@H](CCCNC(=N)N)C(=O)NCC(=O)N[C@@H](CCCNC(=N)N)C(=O)NCC(=O)O)C(C)C [Semaglutide]
Development of anti-semaglutide antibodies [1]: No subjects developed anti-semaglutide antibodies | Mean pulse rate increase ([2]; semaglutide 0.5 mg): 2.1 bpm | Mean pulse rate increase ([2]; semaglutide 1.0 mg): 2.4 bpm | Adverse events, proportion of subjects ([4]; Caucasian subjects, 0.5 mg, placebo 33.3%): 50.0% | Adverse events, proportion of subjects ([4]; Caucasian subjects, 1.0 mg, placebo 33.3%): 62.5% | Adverse events, proportion of subjects [4, 9]: 75.0% | Adverse events, proportion of subjects [4, 10]: 62.5% | ECG readings or physical examinations ([4]; both populations, 0.5 and 1.0 mg): no clinically significant abnormalities | Severity of adverse events ([4]; both populations, 0.5 and 1.0 mg, none were severe): mild to moderate | Half-life (t1/2) [6]: ~ 1 week
